In assay [1] the test system is T. gondii RH M190D4. The experiment in a line: T. gondii growth in HFF monolayer, [3H]uracil incorporation. The class given is cell-based, Toxoplasma gondii. An outline of the steps:
(§1)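 Confluent human fibroblasts infected with tachyzoites with or without test compound. After 72 h, washed and pulsed with [3H]uracil for 4 h, then washed and solubilized. Acid-precipitable radioactivity counted by liquid scintillation. EC50 by nonlinear regression.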

In assay [2] the test system is T. gondii Prugniaud. Described as above. It counts as cell-based. The settings on record: Toxoplasma gondii, read-out: EC50 (nM ± SD). An outline of the steps: as §1
Assay [3] concerns T. gondii type II Prugniaud strain. Description: Bradyzoite differentiation, SRS9/P36 expression by IFA. The class given is cell-based, Toxoplasma gondii.
Assay [4] has as its system T. gondii RH WT. Description: T. gondii growth in HFF monolayer, [3H]uracil incorporation. It counts as cell-based. The note with it: Toxoplasma gondii. The method, boiled down:
as §1

The subject of assay [5] is T. gondii RH WT. The experiment in a line: Immunofluorescence of intracellular T. gondii. It counts as cell-based, Toxoplasma gondii. The note with it: IFA, 24 h, 40 nM FR235222, 1 µM pyrimethamine. An outline of the steps:
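Confluent HFF monolayers infected with RH tachyzoites with 40 nM test compound, 0.1% DMSO or 1 µM pyrimethamine for 24 h. Fixed/permeabilized 20 min (3% formaldehyde, 0.2% Triton X-100) and blocked with 5% FBS/5% goat serum. Stained with anti-AcH4 antiserum and anti-IMC1 monoclonal (1:1,000), Alexa 568/488 secondaries, and Hoechst 33258 for DNA.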

Assay [6] deals with P. falciparum. Description: Antimalarial activity in vitro, P. falciparum intraerythrocytic growth. The class given is cell-based, Plasmodium falciparum. The note with it: 3D7 chloroquine sensitive, Dd2 chloroquine resistant, Fig. 1 C, n = 4. The method, boiled down:
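Drug exposure: 48 h for asynchronous 3D7 and Dd2 cultures, 20 h for plasmion-enriched 3D7 schizonts. Growth was read by […] incorporation, and EC50 was derived by nonlinear regression.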

For assay [7], the system named is N. caninum. The experiment in a line: N. caninum growth in HFF monolayer. It counts as cell-based, Neospora caninum. The settings on record: read-out: EC50 (nM ± SD), mean ± SD.
The test system of assay [8] is 20.m00351 mRNA, T. gondii type II Prugniaud strain. Description: Semiquantitative RT-PCR of 20.m00351 mRNA. The settings on record: 40 nM FR235222 for 3 d, n = 3. The class given is cell-based, Toxoplasma gondii.
Assay [9] deals with HFFs. The experiment in a line: Mammalian host cell proliferation. The class given is cell-based, human. The note with it: in vitro, parasites versus HFF cells.
Assay [10] deals with histone H4 acetylation in T. gondii TgHDAC3^T99A resistant line. Description: Immunoblot of histone acetylation in extracellular tachyzoites. It counts as cell-based, Toxoplasma gondii. The settings on record: 20 nM FR235222, immunoblot. Background: Immunoblotting shows a protein as a band on a membrane.
In assay [11] the test system is histone H4 acetylation in T. gondii TgHDAC3^T99I resistant line. The description is as above. The class given is cell-based, Toxoplasma gondii. The settings on record: 20 nM FR235222, immunoblot.
Assay [12] concerns histone H4 acetylation in T. gondii RH WT. Described as above. It counts as cell-based, Toxoplasma gondii.
Where [13] appears, read: read-out: EC50 (nM ± SD), T. gondii RH M190D4 (FR235222-resistant mutant, TgHDAC3 T99A) in HFF monolayer, [3H]uracil incorporation, mean ± SD.
Setting [14] is: read-out: EC50, T. gondii intracellular growth.

Like-named read-outs stand apart in the source and are kept apart here.

Regarding `CCC(=O)CCCCC[C@@H]1NC(=O)[C@H]2CCCCN2C(=O)[C@H]([C@@H](C)CC)NC(=O)[C@H](Cc2cn(OC)c3ccccc23)NC1=O` [Apicidin, apicidin], in assay [1] (setting [13]), the EC50 was 67 ± 16 nM.
With `CCc1nc(N)nc(N)c1-c1ccc(Cl)cc1` [Pyrimethamine, pyrimethamine], the EC50 in [2] is 195 ± 1 nM; in assay [1] (Toxoplasma gondii, read-out: EC50 (nM ± SD)), 300 ± 11 nM; in [4] (read-out: EC50 (nM ± SD), SD) it was 285 ± 61 nM; in [4] (setting [14]) it was 300 nM. The “induction of SRS9/P36” value in assay [3] (1 µM pyrimethamine, 2–3 d, IFA with anti-P36) is on record as “very weak induction”. Besides, the “AcH4 signals in nuclei of treated parasites versus DMSO control” value in assay [5] is listed as “not observed”.
In the case of `O=C(CCCCCN1C(=O)c2cccc3cccc(c23)C1=O)NO` [Scriptaid], in assay [4] (setting [14]), the EC50 amounted to 400 nM.
As for FR235222, the “comparison of EC50s on clones 3D7 and Dd2” value in assay [6] was “equivalent”. The EC50 in assay [1] (setting [13]) was 62 ± 5 nM; in assay [7], 8 ± 2 nM. In addition, the “parasitic vacuoles expressing SRS9/P36” value in [3] (40 nM FR235222, 2–3 d, IFA with anti-P36, n = 2) is listed as approximately 80%. In assay [8], the “20.m00351 mRNA levels” value is listed as “accumulated”. In addition, the “sensitivity of parasites relative to HFF cells” value in assay [9] was approximately 10 times. In addition, the “increase of AcH4 signals” value is on record as “approximately threefold” in assay [10]; “approximately eightfold” in [12] (WT, 20 nM FR235222, immunoblot); “approximately eightfold” in assay [12] (extracellular tachyzoites incubated with drug 4 h, immunoblot). Moreover, the “change of AcH4 signals” value in assay [11] is given as “remained unchanged”. In addition, the “AcH4 signals in nuclei of treated parasites versus DMSO control” value in assay [5] is given as “higher”. In addition, the “acetylation of histones H2B (K12 and K15) and H3K9” value in [12] (immunoblot, FR235222 treatment (Fig. S2)) is recorded as “not affected”.
